Measurements published in ChEMBL document CHEMBL4257458, “Antiproliferative activities of alkaloid-like compounds” (Medchemcomm, 2017).
The source made the active and inactive calls. The rule behind the calls is not given here.

Experiments:
[1] = test system: MDA-MB-231; experiment: Growth inhibition of human MDA-MB-231 cells at 50 uM after 48 hrs by MTS assay; type: functional, cell-based
Procedure, shortened: (§1)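 Cells in DMEM with 10% FBS and 1% penicillin/streptomycin, 37 °C, 5% CO2; 7 × 10^3 cells per well, serum removed after 24 h, then compound (1–50 μM; DMSO ≤0.1%) for 48 h. MTS reagent 4 h at 37 °C, OD 550 nm; blank-subtracted, normalised to DMSO control (100%). IC50 by nonlinear regression; triplicates.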

[2] = test system: MCF7; experiment: Antiproliferative activity against human MCF7 cells at 50 uM after 48 hrs by MTS assay; type: functional, cell-based; procedure, shortened: as §1
[3] = test system: MDA-MB-231; experiment: Cell cycle arrest in human MDA-MB-231 cells assessed as increase in G2/M phase at 20 uM after 24 hrs by propidium iodide staining based flow cytometry relative to control; type: functional
Procedure, shortened: (§2)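 MDA-MB-231 seeded at 5 × 10^5 per well, serum-starved 24 h, then treated 24 h (DMSO 0.1% control). Fixed overnight in 80% ethanol at 0 °C, washed, resuspended in PBS with 0.1% Triton X-100 and 0.1 mg mL−1 RNase A, stained with PI (50 μg mL−1) 30 min dark at 37 °C; flow cytometry, 1 × 10^4 events per sample; mean ± SEM of ≥3 independent experiments.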

[4] = test system: MDA-MB-231; experiment: Growth inhibition of human MDA-MB-231 cells after 48 hrs by MTS assay; type: functional, cell-based; details: MDA-MB-231, 48 h; procedure, shortened: as §1
[5] = test system: MDA-MB-231; experiment: Antiproliferative activity against human MDA-MB-231 cells assessed as cell viability at 20 uM after 48 hrs by MTS assay relative to control; type: functional; details: MDA-MB-231, 48 h, read-out: Activity; procedure, shortened: as §1
[6] = test system: MDA-MB-231; experiment: Growth inhibition of human MDA-MB-231 cells assessed as cell viability at 50 uM after 48 hrs by MTS assay relative to control; type: functional; details: MDA-MB-231, 48 h, read-out: Activity; procedure, shortened: as §1
[7] = test system: MDA-MB-231; experiment: Induction of apoptosis in human MDA-MB-231 cells after 48 hrs by Annexin V-FITC/propidium iodide staining based flow cytometry; type: functional, cell-based
Procedure, shortened: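 MDA-MB-231 at 1 × 10^5 per well, treated 48 h, 24 h after serum removal, at 20–40 μM (DMSO 0.1% v/v control). Cells trypsinised, washed in cold PBS, stained with Annexin V-FITC and PI (50 μg mL−1) in binding buffer, 20 min dark at 0 °C; flow cytometry scoring viable, early/late apoptotic and necrotic fractions; 3 independent experiments.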

[8] = test system: Vero; experiment: Antiproliferative activity against African green monkey Vero cells harboring GFP at 50 ug/ml after 4 days by fluorescence assay relative to control; type: cell-based; details: chlorocebus sabaeus, 96 h
Procedure, shortened: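 GFP-expressing VERO (ATCC CCL-81 stably transfected with pEGFP-N1) in MEM with 10% heat-inactivated FBS, pyruvate, NaHCO3 (geneticin omitted during assay); 3.3 × 10^4 cells per mL; compound added, 4 days at 37 °C, 5% CO2; quadruplicate; fluorescence ex 485/em 535 nm, day-0 signal subtracted; % cytotoxicity = [1 − (FU treated/FU 0.5% DMSO)] × 100; ellipticine positive control.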

[9] = test system: MDA-MB-231; experiment: Cell cycle arrest in human MDA-MB-231 cells assessed as decrease in G0/G1 phase at 20 uM after 24 hrs by propidium iodide staining based flow cytometry relative to control; type: functional; set-up: scale not given: the % may be the effect or the level left; procedure, shortened: as §2
[10] = test system: HT-29; experiment: Growth inhibition of human HT-29 cells after 48 hrs by SRB assay; type: functional, cell-based; details: HT-29, 48 h
[11] = test system: CCRF-CEM; experiment: Growth inhibition of human CCRF-CEM cells after 48 hrs by SRB assay; type: functional, cell-based
[12] = test system: Hs-578T; experiment: Growth inhibition of human Hs 578T cells after 48 hrs by SRB assay; type: functional, cell-based
[13] = test system: NCI-H522; experiment: Growth inhibition of human NCI-H522 cells after 48 hrs by SRB assay; type: functional, cell-based; details: NCI-H522, 48 h
[14] = test system: DU-145; experiment: Growth inhibition of human DU145 cells after 48 hrs by SRB assay; type: functional, cell-based; details: DU-145, 48 h
[15] = test system: PC-3; experiment: Growth inhibition of human PC3 cells after 48 hrs by SRB assay; type: functional, cell-based; details: PC-3, 48 h
[16] = test system: OVCAR-3; experiment: Growth inhibition of human OVCAR3 cells after 48 hrs by SRB assay; type: functional, cell-based; details: OVCAR-3, 48 h
[17] = test system: SW-620; experiment: Growth inhibition of human SW620 cells after 48 hrs by SRB assay; type: functional, cell-based; details: SW-620, 48 h
[18] = test system: CAKI-1; experiment: Growth inhibition of human Caki1 cells after 48 hrs by SRB assay; type: functional, cell-based; details: CAKI-1, 48 h
[19] = test system: SK-MEL-28; experiment: Growth inhibition of human SK-MEL-28 cells after 48 hrs by SRB assay; type: functional, cell-based; details: SK-MEL-28, 48 h
[20] = test system: MDA-MB-231; experiment: Antiproliferative activity against human MDA-MB-231 cells assessed as cell viability at 75 uM after 48 hrs by MTS assay relative to control; type: functional; details: MDA-MB-231, 48 h, read-out: Activity
[21] = test system: RPMI-8226; experiment: Growth inhibition of human RPMI8226 cells after 48 hrs by SRB assay; type: functional, cell-based; details: RPMI-8226, 48 h
[22] = test system: EKVX; experiment: Growth inhibition of human EKVX cells after 48 hrs by SRB assay; type: functional, cell-based
[23] = test system: MDA-MB-435; experiment: Growth inhibition of human MDA-MB-435 cells after 48 hrs by SRB assay; type: functional, cell-based; details: MDA-MB-435, 48 h
[24] = test system: MDA-MB-231; experiment: Growth inhibition of human MDA-MB-231 cells after 48 hrs by SRB assay; type: functional, cell-based; details: MDA-MB-231, 48 h
[25] = test system: RXF 393; experiment: Growth inhibition of human RXF393 cells after 48 hrs by SRB assay; type: functional, cell-based; details: RXF 393, 48 h
[26] = test system: T47D; experiment: Growth inhibition of human T47D cells after 48 hrs by SRB assay; type: functional, cell-based
[27] = test system: HL-60(TB); experiment: Growth inhibition of human HL-60(TB) cells after 48 hrs by SRB assay; type: functional, cell-based; details: HL-60, 48 h
[28] = test system: MOLT-4; experiment: Growth inhibition of human MOLT4 cells after 48 hrs by SRB assay; type: functional, cell-based; details: MOLT-4, 48 h
[29] = test system: COLO 205; experiment: Growth inhibition of human COLO205 cells after 48 hrs by SRB assay; type: functional, cell-based; details: COLO 205, 48 h
[30] = test system: MCF7; experiment: Growth inhibition of human MCF7 cells after 48 hrs by SRB assay; type: functional, cell-based; details: MCF7, 48 h
[31] = test system: SK-MEL-5; experiment: Growth inhibition of human SK-MEL-5 cells after 48 hrs by SRB assay; type: functional, cell-based; details: SK-MEL-5, 48 h
[32] = test system: SF-539; experiment: Growth inhibition of human SF539 cells after 48 hrs by SRB assay; type: functional, cell-based; details: SF-539, 48 h

CC(=O)N[C@@]1(C)C2CC[C@@]3(C)N=C(C)C1CC3C2 (relative stereo)
growth inhibition (GI) [1]: inactive

CC(=O)N[C@@]1(C)C2CC[C@]3(C)C(C2)CC1[C@H](C)N3C (some centres not stated)
growth inhibition (GI) [1]: inactive

CCC(=O)N[C@@]1(C)C2CC[C@@]3(C)N=C(CC)C1CC3C2 (relative stereo)
growth inhibition (GI) [1]: inactive

C[C@]1(NC(=O)CCl)C2CC[C@@]3(C)N=C(CCl)C1CC3C2 (relative stereo)
Activity [2]: inactive
Activity [3]: 15%
IC50 [4]: 7.9 µM
viability at 20 µM [5]: 90%
viability at 50 µM [6]: 24%
Activity [7]: Dose-dependent effect
Activity [8]: 84%
Activity [9]: 20%

COC(=O)C[C@H]1C(=O)C=C2C3CC4CC(CC[C@@]4(C)N21)[C@]3(C)NC(C)=O (some centres not stated)
growth inhibition (GI) [1]: inactive
IC50 [4]: > 50 µM

CCC(=O)N[C@@]1(C)C2CC[C@@]3(C)N[C@@H](CC)C1CC3C2 (some centres not stated)
growth inhibition (GI) [1]: inactive

COC(=O)/C=C1\C(=O)C=C2C3CC4CC(CCC4(C)N21)C3(C)NC(C)=O (configuration not stated)
IC50 [10]: 7.5 µM
IC50 [11]: 4.4 µM
IC50 [12]: 10.9 µM
IC50 [13]: 2 µM
IC50 [14]: 16.9 µM
IC50 [15]: 15.7 µM
IC50 [16]: 11.8 µM
IC50 [17]: 2.8 µM
IC50 [18]: 5.3 µM
IC50 [19]: 1.8 µM
viability at 75 µM [20]: 80%
IC50 [21]: 4.1 µM
IC50 [22]: 12.2 µM
IC50 [23]: 5.9 µM
IC50 [24]: 38.9 µM
IC50 [25]: 6.7 µM
IC50 [26]: 22.7 µM
IC50 [27]: 5.5 µM
IC50 [28]: 2.4 µM
IC50 [29]: 7.8 µM
IC50 [30]: 7.1 µM
IC50 [31]: 6.3 µM
Activity [8]: 77%
IC50 [32]: 3.3 µM

CCC(=O)N[C@@]1(C)C2CC[C@]3(C)C(C2)CC1[C@H](CC)N3C (some centres not stated)
growth inhibition (GI) [1]: inactive

CC(=O)N[C@@]1(C)C2CC[C@@]3(C)N=C(CCl)C1CC3C2 (relative stereo)
growth inhibition (GI) [1]: inactive

CC(=O)N[C@@]1(C)C2CC[C@@]3(C)N[C@@H](CCl)C1CC3C2 (some centres not stated)
growth inhibition (GI) [1]: inactive

CC(=O)N[C@@]1(C)C2CC[C@@]3(C)N[C@@H](C)C1CC3C2 (some centres not stated)
growth inhibition (GI) [1]: inactive
